Screening results from PubChem BioAssay.
5HT1a ag: activates the human 5-HT1a serotonin receptor; P08908; CHO 5-HT1a Ga15 NFAT-bla reporter, FRET ratio; 0% basal, 100% maximal reference agonist; activation, % at 10 µM; 0.56% of 65,000 active; AID 567;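 active = activation above the screen-wide mean activation plus 3 SD, cut at about 19% in these data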
HTR1E antagonist: 5-HT1E (human) receptor antagonism; CHO 5-HT1E Ga15 NFAT-bla reporter, FRET, antagonist; P28566; 0.99% of 65,000 active; AID 571; inhibition, % at 6 µM;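 active = inhibition above a set limit, the mean inhibition across every tested compound plus 3 SD, cut at about 29% in these data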;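 note: signal is the 460 over 535 nm emission ratio of beta-lactamase substrate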
5HT1E ag: 5-HT1E (human) receptor agonism | P28566 | CHO 5-HT1E Ga15 NFAT-bla reporter, FRET; 0% DMSO wells, 100% control agonist wells | activation, % at 6 µM | 0.69% of 65,000 active | AID 574;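 active = activation above a set limit, the screen-wide mean activation plus 3 SD, cut at about 8.5% in these data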
S1P3 ag: S1P3 (human) receptor agonism. S1P3 NFAT-BLA reporter cells, FRET ratio; relative to 1 µM S1P, basal subtracted. activation, % at 4.5 µM. 0.1% of 60,000 active. AID 373;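 active = activation above the screen-wide mean plus 3 SD, cut at about 4.5% in these data, passing the limit was not always enough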
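material = human S1P3 NFAT-BLA reporter CHO cells | schedule = 4 h compound at 37 °C, 2 h substrate at RT | measured by = fluorescent BLA substrate, ex 405 nm, em 460/535 nm ratio | controls = 1 µM S1P reference | replication = primary once, confirmation triplicate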
5-HT1A blocker: antagonists of human 5-HT1a serotonin receptor. P08908. CHO 5-HT1a Ga15 NFAT-bla reporter, antagonist mode. inhibition, % at 10 µM. 0.68% of 62,000 active;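 active = inhibition above the mean of all tested compounds plus 3 SD, cut at about 43% in these data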;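 note: receptor stimulated by 5-CT agonist at 100 nM near EC80; beta-lactamase reporter measured by ratiometric fluorescence of a cleavable substrate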
Ec RNAP inh: inhibitors of Escherichia coli RNA polymerase. E. coli RNA polymerase, fluorescence transcription assay. inhibition, %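 (tested at 10 µM)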. 0.2% of 62,000 active; in the data active = inhibition above about 20%
Each line names hits and unclear results; the compound was inactive in the other large screens. Only some compounds are listed: those with a hit (about 2.6% of all), similar ones and a draw of the others.

CCC(=O)Nc1c(C#N)c2nc3ccccc3nc2n1C1CCCCC1	none (no result: 5-HT1A blocker)
CC(C)(C)OC(=O)N[C@@H](Cc1ccccc1)c1nnc(S(=O)(=O)Cc2ccccc2)o1	HTR1E antagonist 55.3, 5-HT1A blocker 78.2 (no result: Ec RNAP inh)
CCN1CCN(c2nc3c(C)cccn3c(=O)c2/C=C(\C#N)S(=O)(=O)c2ccc(C)cc2)CC1	none (no result: 5-HT1A blocker)
Nc1nc(CSCc2ccccc2)nc(N2CCOCC2)n1	none
CCOc1ccccc1C1CC(=O)Nc2cc3c(cc21)OCCO3 (centres undefined)	HTR1E antagonist 63.8, 5-HT1A blocker 43.5
O=c1[nH]cnc2cc(Cl)ccc12	5HT1a ag 50
N=c1c(C(=O)NCc2ccccc2)cc2c(=O)n3ccccc3nc2n1CCCN1CCOCC1	none
O=c1c2ccccc2nc(N2CCN(c3ccccc3)CC2)n1Cc1ccccc1	5-HT1A blocker 47
Cc1cccc(N2C(N)=C(C#N)C(C#N)(C#N)C2c2ccccc2)c1 (centres undefined)	HTR1E antagonist 42
O=C(OCc1ccccc1Cl)c1ccc(-n2cnnc2)cc1	none
CC(=O)Nc1ccc(S(=O)(=O)N2CCC(n3cnc4cc(F)ccc43)CC2)cc1	none
CCCn1c(=NC(=O)c2ccco2)c(C(=O)OCC)cc2c(=O)n3ccccc3nc21	none
CCCCCOC(=O)c1[nH]c2c(c1C)C(=O)CC(c1ccco1)C2 (centres undefined)	HTR1E antagonist 82.5, 5-HT1A blocker 66.3
COc1ccc2c(c1)c1ncnc(N3CCN(Cc4ccc5c(c4)OCO5)CC3)c1n2C	none
CN(C)CCOC(=O)CCc1ccccc1	none
COc1ccc2[nH]c3c(N4CCN(Cc5ccc6c(c5)OCO6)CC4)ncnc3c2c1	HTR1E antagonist 29 (no result: 5-HT1A blocker)
COc1ccc(OC)c(S(=O)(=O)Nc2ccc(O)c3ccccc23)c1	Ec RNAP inh 28
Cc1cc(C)n(C(=O)CCCCCC(=O)n2nc(C)cc2C)n1	none
CCOC(=O)c1[nH]c2c(c1C)C(=O)CC(c1ccc(F)cc1)C2 (centres undefined)	HTR1E antagonist 57.7
